This note sets out measurements from ChEMBL document CHEMBL1124545, “Tricyclic compounds as selective muscarinic receptor antagonists. 3. Structure-selectivity relationships in a series of cardioselective (M2) antimuscarinics” (J Med Chem, 1989).

Assay [1] has as its target Muscarinic receptor M2 and M3 (Rattus norvegicus) (UniProt P08483+P10980). Nature of the assay: Selectivity ratio for glandular muscarinic receptor 3 and cardiac muscarinic receptor 2 in rat.
In assay [2] the target is T1, Muscarinic acetylcholine receptor M2 (Rattus norvegicus, UniProt P10980).
T1 sequence (P10980 whole entry): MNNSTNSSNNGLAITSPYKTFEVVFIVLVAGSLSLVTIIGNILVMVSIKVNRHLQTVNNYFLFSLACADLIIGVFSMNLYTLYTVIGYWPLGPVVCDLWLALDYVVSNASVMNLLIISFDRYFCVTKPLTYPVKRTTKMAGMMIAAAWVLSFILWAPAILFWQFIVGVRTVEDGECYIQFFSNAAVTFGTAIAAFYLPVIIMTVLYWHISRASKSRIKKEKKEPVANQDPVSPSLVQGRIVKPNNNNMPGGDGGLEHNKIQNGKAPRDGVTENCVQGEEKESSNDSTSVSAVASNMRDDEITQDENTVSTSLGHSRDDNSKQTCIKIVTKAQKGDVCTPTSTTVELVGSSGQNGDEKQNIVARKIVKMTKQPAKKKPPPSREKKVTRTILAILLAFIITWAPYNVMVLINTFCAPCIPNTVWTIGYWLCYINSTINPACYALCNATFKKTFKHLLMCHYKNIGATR
Description: Binding affinity to the rat cardiac muscarinic acetylcholine receptor M2 using 0.3 nM [3H]N-methylscopolamine as radioligand. In outline:
(§1)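 Competition against 0.3 nM [3H]NMS in rat total heart homogenate (1:300 in 100 mM NaCl, 10 mM MgCl2, 20 mM HEPES, pH 7.4, cheesecloth-filtered). 1 mL homogenate incubated 45 min at 30 °C with a range of cold ligand concentrations. Pellets obtained by centrifugation, washed twice with saline, solubilized and counted. Nonspecific binding taken with 1 µM racemic QNB. Quadruplicate assays.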

Assay [3] addresses T2, Muscarinic acetylcholine receptor M3 (Rattus norvegicus, UniProt P08483). Description: Binding affinity for glandular muscarinic acetylcholine receptor M3 in rat assayed using 0.3 nM [3H]N-methylscopolamine as radioligand. In outline:
(§2)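 1 mL homogenate incubated 45 min at 30 °C with 0.3 nM [3H]NMS plus varying unlabeled compound. Bound ligand separated by centrifugation, saline-washed pellet scintillation counted. Nonspecific binding defined with 1 µM racemic QNB. Run in quadruplicate.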

Assay [4] relates to Muscarinic acetylcholine receptors M2 & M3 (Rattus norvegicus). Nature of the assay: Selectivity ratio for glandular muscarinic receptor 3 and cardiac muscarinic receptor 2 in rat.
The target of assay [5] is T1, Muscarinic acetylcholine receptor M2. Nature of the assay: Binding affinity of compound for cardiac Muscarinic acetylcholine receptor M2 in rat using 0.3 nM [3H]N-methylscopolamine as radioligand. In outline: as §1
Assay [6] concerns the target T2, Muscarinic acetylcholine receptor M3. Nature of the assay: Binding affinity of compound for glandular Muscarinic acetylcholine receptor M3 in rat using 0.3 nM [3H]N-methylscopolamine as radioligand. The essentials:
as §2

The structures appear in SMILES notation.

Chain of Muscarinic receptor M2 and M3 (Rattus norvegicus) (P08483 whole entry, looked up, one chain of several): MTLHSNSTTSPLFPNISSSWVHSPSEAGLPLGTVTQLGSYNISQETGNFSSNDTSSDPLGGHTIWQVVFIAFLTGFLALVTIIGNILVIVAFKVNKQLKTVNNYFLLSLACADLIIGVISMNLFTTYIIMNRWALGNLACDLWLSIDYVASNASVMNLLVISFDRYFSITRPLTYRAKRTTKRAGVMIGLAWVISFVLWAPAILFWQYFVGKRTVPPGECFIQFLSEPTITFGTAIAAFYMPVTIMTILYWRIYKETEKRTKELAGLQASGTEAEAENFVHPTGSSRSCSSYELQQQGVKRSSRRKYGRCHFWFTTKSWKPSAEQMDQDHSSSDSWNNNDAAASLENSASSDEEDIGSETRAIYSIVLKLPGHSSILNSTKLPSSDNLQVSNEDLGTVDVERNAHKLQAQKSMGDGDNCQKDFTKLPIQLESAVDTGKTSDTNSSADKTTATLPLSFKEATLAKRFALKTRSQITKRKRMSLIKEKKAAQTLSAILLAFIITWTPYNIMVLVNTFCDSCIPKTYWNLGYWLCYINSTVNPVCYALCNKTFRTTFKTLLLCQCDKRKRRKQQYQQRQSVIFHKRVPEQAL
T2 sequence (P08483 whole entry): as the sequence (P08483 whole entry, looked up, one chain of several) above

Take `CCNCC1CCCCN1CC(=O)N1c2ccccc2C(=O)Nc2cccnc21` (centres undefined): the Ratio in assay [1] worked out at 5. Further, the IC50 in assay [2] is 0.6 µM; in assay [3], 3 µM.

As for `CCN(CC)CC1CCCCN1CC(=O)N1c2ccc(Cl)cc2C(=O)Nc2cccnc21` (centres undefined), in assay [1], the Ratio is 40. Also, the IC50 in assay [2] turned out to be 0.1 µM; in assay [3], 4 µM.

In the case of `CCN(CC)CC1CCCCN1CC(=O)N1c2cc(C)ccc2C(=O)Nc2cccnc21` (centres undefined), the Ratio in assay [1] was 28.5. For the same molecule, the IC50 was determined as 0.07 µM in assay [2] and 2 µM in assay [3].

As to `CN(C)CC1CCCCN1CC(=O)N1c2ccccc2C(=O)Nc2cccnc21` (centres undefined), the Ratio in assay [1] was found to be 7.1. The IC50 in assay [2] came out at 0.14 µM; in assay [3], 1 µM.

For the molecule `CCN(CC)CC1CCCCN1CC(=O)N1c2ccccc2C(=O)Nc2cccnc21` (stereo in doubt; 29) [OTENZEPAD], the IC50 came out at 0.05 µM in assay [2] and 6 µM in assay [3].

On to `CCN(CC)CCC1CCCCN1CC(=O)N1c2ccccc2C(=O)Nc2cccnc21` (centres undefined), for which the Ratio in assay [1] amounted to 3. Moreover, the figures for the IC50 in assay [2] and in assay [3] were 0.33 µM and 1 µM, respectively.

`CCN(CC)CCCC1CCCCN1CC(=O)N1c2ccccc2C(=O)Nc2cccnc21` (centres undefined): the Ratio in assay [1] was determined as 3.3. The IC50 in assay [2] was 0.06 µM; in assay [3], 0.2 µM.

For `O=C1Nc2cccnc2N(C(=O)CN2CCCCC2CN2CCCCC2)c2ccccc21` (centres undefined), the Ratio in assay [4] was 2.5. The values for the IC50 in assay [5] and in assay [6] were 0.6 µM and 1.5 µM, respectively.

For `CCN(CC)CC1CCCCN1C(=O)N1c2ccccc2C(=O)Nc2cccnc21` (centres undefined), the Ratio in assay [1] was over 2. Also, the figures for the IC50 in assay [2] and in assay [3] were 5 µM and over 10 µM, respectively.

Regarding `CCN(CC)CC1CCCCCN1CC(=O)N1c2ccccc2C(=O)Nc2cccnc21` (centres undefined), the Ratio in assay [1] stood at 7.5. Besides, the IC50 in assay [2] came out at 2 µM; in assay [3], 15 µM.

As for `CCN(CC)CC1CCCCN1CC(=O)N1c2ccccc2C(=O)Nc2cccnc21` (stereo in doubt; 28), the Ratio in assay [1] was found to be 25.

As for `CCN(CC)CC1CCCCN1CC(=O)N1c2ccccc2C(=O)Nc2cccnc21` (stereo in doubt; 28) [OTENZEPAD], the IC50 in assay [2] was 0.4 µM; in assay [3], 10 µM.

Regarding `CCN(CC)CC1CCCCN1CC(=O)N1c2ccc(C)cc2C(=O)Nc2cccnc21` (centres undefined), the Ratio in assay [1] was 33.3. Further, the values for the IC50 in assay [2] and in assay [3] were 0.03 µM and 1 µM, respectively.

For `CCN(CC)CC1CCCCN1CC(=O)N1c2ccc(Br)cc2C(=O)Nc2cccnc21` (centres undefined), in assay [1], the Ratio is 26.6. Also, the IC50 worked out at 0.15 µM in assay [2] and 4 µM in assay [3].

Turning to `CCN(CC)CC1CCCCN1CC(=O)N1c2ccccc2C(=O)Nc2cccnc21` (stereo in doubt; 10) [OTENZEPAD], the IC50 in assay [3] was 6 µM.

As for `CCc1ccc2c(c1)C(=O)Nc1cccnc1N2C(=O)CN1CCCCC1CN(CC)CC` (centres undefined), in assay [1], the Ratio is 10. Further, the IC50 in assay [2] came out at 0.2 µM; in assay [3], 2 µM.

On to `CCCCN(C)CC1CCCCN1CC(=O)N1c2ccccc2C(=O)Nc2cccnc21` (centres undefined), for which, in assay [1], the Ratio is 2. Besides, the IC50 in assay [2] was 0.1 µM; in assay [3], 0.2 µM.

Take `CCN(CC)CC1CCCCN1CCC(=O)N1c2ccccc2C(=O)Nc2cccnc21` (centres undefined): in assay [1], the Ratio is 2.7. The IC50 was determined as 0.22 µM in assay [2] and 0.6 µM in assay [3].

As for `CCN(CC)CC1CCCCN1CC(=O)N1c2ccccc2C(=O)Nc2cccnc21` (stereo in doubt; 10), the Ratio in assay [1] came to 42.8.

For the molecule `CCN(C)CC1CCCCN1CC(=O)N1c2ccccc2C(=O)Nc2cccnc21` (centres undefined), the Ratio in assay [1] is 12.5. In addition, the IC50 was 0.12 µM in assay [2] and 1.5 µM in assay [3].

Take `CN(CC1CCCCN1CC(=O)N1c2ccccc2C(=O)Nc2cccnc21)C1CCCCCC1` (centres undefined): the Ratio in assay [1] came to 2.3. Moreover, the values for the IC50 in assay [2] and in assay [3] were 0.03 µM and 0.07 µM, respectively.

Consider `CCN(CC)CC1CCCCN1CC(=O)N1c2ccccc2C(=O)Nc2cccnc21` (stereo in doubt; 29), for which the Ratio in assay [1] stood at 120.

`O=C1Nc2cccnc2N(C(=O)CN2CCCCC2CN2CCCC2)c2ccccc21` (centres undefined): the Ratio in assay [1] amounted to 2.7. In addition, the IC50 in assay [2] is 0.56 µM; in assay [3], 1.5 µM.

As for `CCN(CC)CC1CCCN(CC(=O)N2c3ccccc3C(=O)Nc3cccnc32)C1` (centres undefined), the Ratio in assay [1] was determined as 1.8. Also, the IC50 in assay [2] stood at 0.17 µM; in assay [3] it was 0.3 µM.

As to `CCCN(CCC)CC1CCCCN1CC(=O)N1c2ccccc2C(=O)Nc2cccnc21` (centres undefined), the Ratio in assay [1] stood at 4. In addition, the figures for the IC50 in assay [2] and in assay [3] were 1.5 µM and 6 µM, respectively.

`CN(CC1CCCCN1CC(=O)N1c2ccccc2C(=O)Nc2cccnc21)C1CCCCC1` (centres undefined): the Ratio in assay [1] amounted to 2.5. Further, the IC50 in assay [2] amounted to 0.06 µM; in assay [3] it was 0.15 µM.

For the molecule `CCN(CC)CC1CCCCN1CC(=O)N1c2cc(Cl)ccc2C(=O)Nc2cccnc21` (centres undefined), the Ratio in assay [1] stood at 37.5. This molecule registered an IC50 in assay [2] of 0.04 µM.

In the case of `CCN(CC)CC1CCN(CC(=O)N2c3ccccc3C(=O)Nc3cccnc32)CC1`, the Ratio in assay [1] came out at 5. For the same molecule, the IC50 in assay [2] is 0.8 µM; in assay [3], 4 µM.

Consider `CCN(CC)CC1CCCN1CC(=O)N1c2ccccc2C(=O)Nc2cccnc21` (centres undefined), for which the Ratio in assay [1] came to 13. Moreover, the IC50 came to 0.15 µM in assay [2] and 2 µM in assay [3].

On to `O=C1Nc2cccnc2N(C(=O)CN2CCCCC2CN2CCOCC2)c2ccccc21` (centres undefined), for which the Ratio in assay [1] was under 4. For the same molecule, the IC50 is over 1 µM in assay [2] and 4 µM in assay [3].
